Source: ChEMBL document CHEMBL1156183, “Identification of very potent inhibitor of human aminopeptidase N (CD13)” (Bioorg Med Chem Lett, 2010)

Experiments:
[1] = molecular target: T1, Aminopeptidase N (Rattus norvegicus) (UniProt P15684); assay: Inhibition of rat aminopeptidase N assessed as ACC fluorophore released after 30 mins using Alanine ACC as substrate
T1 sequence (whole entry): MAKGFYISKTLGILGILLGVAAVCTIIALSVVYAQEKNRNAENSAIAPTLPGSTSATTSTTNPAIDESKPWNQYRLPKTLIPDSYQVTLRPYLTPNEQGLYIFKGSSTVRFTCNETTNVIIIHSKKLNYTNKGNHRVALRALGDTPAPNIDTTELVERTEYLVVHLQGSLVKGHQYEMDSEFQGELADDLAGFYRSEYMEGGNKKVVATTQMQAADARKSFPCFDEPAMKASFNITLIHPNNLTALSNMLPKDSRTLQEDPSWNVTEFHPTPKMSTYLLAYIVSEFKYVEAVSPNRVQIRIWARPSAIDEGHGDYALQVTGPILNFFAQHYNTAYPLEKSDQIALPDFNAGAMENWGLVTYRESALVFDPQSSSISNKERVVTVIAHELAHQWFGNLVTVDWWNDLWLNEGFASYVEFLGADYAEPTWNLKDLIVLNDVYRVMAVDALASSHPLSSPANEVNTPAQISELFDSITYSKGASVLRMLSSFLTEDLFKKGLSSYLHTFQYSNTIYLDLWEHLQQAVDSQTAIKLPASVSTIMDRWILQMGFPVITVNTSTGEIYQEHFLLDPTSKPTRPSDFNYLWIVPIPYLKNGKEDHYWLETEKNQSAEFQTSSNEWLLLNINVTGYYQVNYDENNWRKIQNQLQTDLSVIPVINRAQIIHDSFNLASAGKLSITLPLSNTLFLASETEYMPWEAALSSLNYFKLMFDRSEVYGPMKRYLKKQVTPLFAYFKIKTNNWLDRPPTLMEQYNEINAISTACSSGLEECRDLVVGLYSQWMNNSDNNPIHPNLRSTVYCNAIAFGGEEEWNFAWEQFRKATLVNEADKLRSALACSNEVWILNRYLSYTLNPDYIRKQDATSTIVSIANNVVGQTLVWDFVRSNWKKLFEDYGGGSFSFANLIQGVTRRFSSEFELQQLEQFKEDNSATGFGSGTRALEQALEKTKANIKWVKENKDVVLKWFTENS
Procedure, shortened: (§1)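 Enzyme (0.45 nM) preincubated 30 min at 37 C with phosphinate inhibitor (eight concentrations) in 100 mM Tris-HCl pH 7.5 (buffer made at 20 C), final DMSO 1%. Ala-ACC added at 50 uM final. ACC release read continuously in kinetic mode, ex 355/em 460 nm. IC50 values are means of two experiments.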

[2] = molecular target: T2, Aminopeptidase N (Sus scrofa) (UniProt P15145); assay: Inhibition of pig aminopeptidase N assessed as ACC fluorophore released after 30 mins using Alanine ACC as substrate; procedure, shortened: as §1
T2 sequence (whole entry): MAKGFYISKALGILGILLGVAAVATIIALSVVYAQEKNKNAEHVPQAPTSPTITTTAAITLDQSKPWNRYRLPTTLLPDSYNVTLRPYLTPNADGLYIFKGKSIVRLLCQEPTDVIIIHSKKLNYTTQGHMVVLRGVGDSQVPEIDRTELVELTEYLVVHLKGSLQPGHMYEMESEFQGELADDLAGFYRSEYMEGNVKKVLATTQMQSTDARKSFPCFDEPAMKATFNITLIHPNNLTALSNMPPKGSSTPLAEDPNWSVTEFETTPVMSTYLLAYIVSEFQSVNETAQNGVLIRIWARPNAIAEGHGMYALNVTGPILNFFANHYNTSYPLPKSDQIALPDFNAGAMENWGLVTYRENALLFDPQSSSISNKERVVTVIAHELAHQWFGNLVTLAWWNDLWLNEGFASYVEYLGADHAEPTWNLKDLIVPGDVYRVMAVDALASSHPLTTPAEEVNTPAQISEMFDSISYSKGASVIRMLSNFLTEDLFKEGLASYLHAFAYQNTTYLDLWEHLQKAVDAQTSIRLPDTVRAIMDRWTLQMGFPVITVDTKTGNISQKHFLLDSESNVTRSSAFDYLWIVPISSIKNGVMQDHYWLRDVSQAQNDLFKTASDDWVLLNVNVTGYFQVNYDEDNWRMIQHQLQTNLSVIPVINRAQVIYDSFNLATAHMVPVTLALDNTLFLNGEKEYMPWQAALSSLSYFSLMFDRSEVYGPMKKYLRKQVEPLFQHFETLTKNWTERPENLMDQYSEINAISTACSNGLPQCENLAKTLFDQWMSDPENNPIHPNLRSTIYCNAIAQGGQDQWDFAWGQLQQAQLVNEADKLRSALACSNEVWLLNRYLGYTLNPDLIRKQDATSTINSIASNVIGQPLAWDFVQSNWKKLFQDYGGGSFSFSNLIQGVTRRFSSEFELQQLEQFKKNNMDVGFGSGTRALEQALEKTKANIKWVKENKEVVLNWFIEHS

[3] = Selectivity ratio of IC50 for rat aminopeptidase N to the IC50 for human aminopeptidase N
[4] = Selectivity ratio of IC50 for pig aminopeptidase N to the IC50 for human aminopeptidase N

CSCCCNC(=S)P(=O)(O)C(C)N (centres undefined)
IC50 [1]: 3.45 µM | IC50 [2]: 2.45 µM

COC(=O)c1ccccc1CNC(=S)P(=O)(O)C(N)CC(C)C (centres undefined)
IC50 [1]: > 20 µM | IC50 [2]: > 20 µM

CCCCCCNC(=S)P(=O)(O)C(N)CC(C)C (centres undefined)
IC50 [1]: 1.7 µM | IC50 [2]: 1.4 µM

CCCCC(N)P(=O)(O)C(=S)NCc1ccccc1C(=O)OC (centres undefined)
IC50 [1]: > 20 µM | IC50 [2]: > 20 µM

CC(N)P(=O)(O)C(=S)NCc1ccccc1 (centres undefined)
IC50 [1]: 1.45 µM | IC50 [2]: 1.9 µM

CC(C)CC(O)P(=O)(O)C(N)c1ccccc1 (centres undefined)
IC50 [1]: 4.7 µM | IC50 [2]: 12 µM

CCCC(N)P(=O)(O)C(=S)NCc1ccccc1 (centres undefined)
IC50 [1]: 2.1 µM | IC50 [2]: 1.6 µM

CC(C)c1ccc(C(O)P(=O)(O)C(C)N)cc1 (centres undefined)
IC50 [1]: 3.5 µM | IC50 [2]: 1.2 µM

CC(C)C(N)P(=O)(O)C(O)CCc1ccccc1 (centres undefined)
IC50 [1]: 1.1 µM | IC50 [2]: 0.5 µM

CCCC(N)P(=O)(O)C(=S)NCc1ccc(OC)cc1 (centres undefined)
IC50 [1]: 2.45 µM | IC50 [2]: 2.15 µM

NC(c1ccccc1)P(=O)(O)C(O)CCc1ccccc1 (centres undefined)
IC50 [1]: 2.2 µM | IC50 [2]: 0.24 µM

CCCC(N)P(=O)(O)C(=S)NCc1ccc(C(=O)O)cc1 (centres undefined)
IC50 [1]: > 20 µM | IC50 [2]: > 20 µM

NC(CCc1ccccc1)P(=O)(O)C(O)CCc1ccccc1 (centres undefined)
IC50 [1]: 0.4 µM | IC50 [2]: 0.22 µM

CC(C)CNC(=S)P(=O)(O)C(N)C(C)C (centres undefined)
IC50 [1]: 8.95 µM | IC50 [2]: 4.8 µM

CCCC(N)P(=O)(O)C(O)Cc1ccccc1 (centres undefined)
IC50 [1]: 1.2 µM | IC50 [2]: 0.95 µM

CCCCC(N)P(=O)(O)C(=S)NCc1ccc(OC)cc1 (centres undefined)
IC50 [1]: 1.05 µM | IC50 [2]: 0.46 µM

COc1ccc(CNC(=S)P(=O)(O)C(N)CCc2ccccc2)cc1 (centres undefined)
IC50 [1]: 2.65 µM | IC50 [2]: 2.65 µM | Ratio IC50 [3]: 4 | Ratio IC50 [4]: 4

CC(C)CC(N)P(=O)(O)C(=S)NCc1ccccc1 (centres undefined)
IC50 [1]: 5.1 µM | IC50 [2]: 2.8 µM

CCCCC(N)P(=O)(O)C(=S)NCC(=O)OCc1ccccc1 (centres undefined)
IC50 [1]: > 20 µM | IC50 [2]: > 20 µM

CCCCC(N)P(=O)(O)C(=S)NCc1ccccc1 (centres undefined)
IC50 [1]: 1.1 µM | IC50 [2]: 0.62 µM

CC(N)P(=O)(O)C(=S)NCCc1ccccc1 (centres undefined)
IC50 [1]: 8.7 µM | IC50 [2]: 5.2 µM

CCOC(=O)c1ccc(CNC(=S)P(=O)(O)C(N)CCc2ccccc2)cc1 (centres undefined)
IC50 [1]: > 20 µM | IC50 [2]: > 20 µM

CCCCCCNC(=S)P(=O)(O)C(N)C(C)C (centres undefined)
IC50 [1]: 5.05 µM | IC50 [2]: 1.7 µM

CNC(=S)P(=O)(O)C(N)C(C)C (centres undefined)
IC50 [1]: 21.4 µM | IC50 [2]: 10.2 µM

CC(C)CC(N)P(=O)(O)C(O)CCc1ccccc1 (centres undefined)
IC50 [1]: 0.92 µM | IC50 [2]: 1 µM

CCCC(N)P(=O)(O)C(=S)NCc1ccc(C(=O)OCC)cc1 (centres undefined)
IC50 [1]: > 20 µM | IC50 [2]: > 20 µM

CCC(N)P(=O)(O)C(O)CCc1ccccc1 (centres undefined)
IC50 [1]: 2.4 µM | IC50 [2]: 1.3 µM

CCCCC(N)P(=O)(O)C(O)CCc1ccccc1 (centres undefined)
IC50 [1]: 0.52 µM | IC50 [2]: 0.21 µM

CC(C)CC(N)P(=O)(O)C(=S)NCCc1ccccc1 (centres undefined)
IC50 [1]: 5.4 µM | IC50 [2]: 4.2 µM

CCC(N)P(=O)(O)C(=S)NCCCSC (centres undefined)
IC50 [1]: 2.5 µM | IC50 [2]: 1.65 µM

CSCCCNC(=S)P(=O)(O)C(N)CCc1ccccc1 (centres undefined)
IC50 [1]: 1.65 µM | IC50 [2]: 1.55 µM

NC(CCc1ccccc1)P(=O)(O)C(=S)NCc1ccccc1 (centres undefined)
IC50 [1]: 2.5 µM | IC50 [2]: 2.3 µM

CCOC(=O)c1ccc(CNC(=S)P(=O)(O)C(C)N)cc1 (centres undefined)
IC50 [1]: > 20 µM | IC50 [2]: > 20 µM

CCCCC(N)P(=O)(O)C(=S)NCCCSC (centres undefined)
IC50 [1]: 0.61 µM | IC50 [2]: 0.36 µM

CCCNC(=S)P(=O)(O)C(N)CCc1ccccc1 (centres undefined)
IC50 [1]: 1.35 µM | IC50 [2]: 1.45 µM

CCCC(N)P(=O)(O)C(=S)NCCc1ccccc1 (centres undefined)
IC50 [1]: 2.55 µM | IC50 [2]: 1.35 µM

CCCC(N)P(=O)(O)C(=S)NCc1ccccc1C(=O)OC (centres undefined)
IC50 [1]: > 20 µM | IC50 [2]: > 20 µM

CNC(=S)P(=O)(O)C(N)CC(C)C (centres undefined)
IC50 [1]: 10.8 µM | IC50 [2]: > 20 µM

CC(O)P(=O)(O)C(N)c1ccccc1 (centres undefined)
IC50 [1]: 15.2 µM | IC50 [2]: 48 µM

NC(c1ccccc1)P(=O)(O)C(O)c1ccccc1 (centres undefined)
IC50 [1]: 0.46 µM | IC50 [2]: 0.55 µM

CCCCC(N)P(=O)(O)C(O)c1ccc(O)cc1 (centres undefined)
IC50 [1]: 6.2 µM | IC50 [2]: 5.8 µM

CCCCC(N)P(=O)(O)C(O)C(C)c1ccccc1 (centres undefined)
IC50 [1]: 0.46 µM | IC50 [2]: 0.22 µM

COc1ccc(CNC(=S)P(=O)(O)C(C)N)cc1 (centres undefined)
IC50 [1]: > 20 µM | IC50 [2]: > 20 µM

CCCC(N)P(=O)(O)C(=S)NCCCSC (centres undefined)
IC50 [1]: 1.45 µM | IC50 [2]: 1.95 µM

NC(Cc1ccccc1)P(=O)(O)C(O)CCc1ccccc1 (centres undefined)
IC50 [1]: 1.6 µM | IC50 [2]: 0.66 µM

CCCCC(N)P(=O)(O)C(=S)NCCc1ccccc1 (centres undefined)
IC50 [1]: 0.62 µM | IC50 [2]: 0.25 µM
